# Bioassay records from PubChem BioAssay.
# Compounds with a hit are over-represented: about 2.6% of the library has one in this group of screens.
# NadD block = NadD (S. aureus) enzyme inhibition; purified NadD enzyme, colorimetric absorbance read-out; inhibition, % at 20 µM; actives 0.78% (n = 360,000); in the data active means inhibition above about 26%
# STEP inh = inhibitors of human striatal-enriched phosphatase STEP; inhibition, % at 20 µM; actives 0.25% (n = 360,000); P54829; recombinant STEP, OMFP fluorogenic substrate, fluorescence;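 active means inhibition at 20 µM, scaled per plate between control wells, above about 37%, limit read from the data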
# Target sequence (P54829 whole entry, looked up): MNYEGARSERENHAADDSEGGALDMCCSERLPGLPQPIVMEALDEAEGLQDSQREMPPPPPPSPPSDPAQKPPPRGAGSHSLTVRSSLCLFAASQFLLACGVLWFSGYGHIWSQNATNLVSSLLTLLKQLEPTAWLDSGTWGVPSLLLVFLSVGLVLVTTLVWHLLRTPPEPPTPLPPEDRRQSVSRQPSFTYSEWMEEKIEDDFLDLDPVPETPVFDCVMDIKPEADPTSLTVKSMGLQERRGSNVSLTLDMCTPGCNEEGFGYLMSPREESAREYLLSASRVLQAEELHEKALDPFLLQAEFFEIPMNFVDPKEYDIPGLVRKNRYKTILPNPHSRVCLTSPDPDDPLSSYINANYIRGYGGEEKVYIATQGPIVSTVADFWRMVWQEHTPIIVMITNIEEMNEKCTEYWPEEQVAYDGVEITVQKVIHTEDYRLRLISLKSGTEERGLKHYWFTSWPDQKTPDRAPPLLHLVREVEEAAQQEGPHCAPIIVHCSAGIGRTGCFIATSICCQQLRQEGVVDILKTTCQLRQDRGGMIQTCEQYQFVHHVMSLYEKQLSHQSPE
#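 Test system: STEP tyrosine phosphatase / Reagent: OMFP at 25 µM / Doses: 20 µM, 1% DMSO / Read-out: percent inhibition scaled to no-enzyme and uninhibited-enzyme controls, plate-pattern corrected / Detection: FITC-channel fluorescence of OMFP product / Medium: Bis-Tris buffer pH 6.0, 2.5 mM DTT, 0.005% Tween 20 / Schedule: 20 min at room temperature, dark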
# LMPTP inh = blocks human LMPTP phosphatase; P24666; recombinant LMPTP-A, OMFP fluorogenic substrate, fluorescence intensity; inhibition, % at 20 µM; actives 0.22% (n = 360,000); AID 651560;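 active means compounds that cut the enzyme signal by at least half of the control window in the single-dose screen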
#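 Test system – LMPTP-A phosphatase enzyme · Quantity – 0.625 nM LMPTP-A final · Reagent – OMFP substrate, 400 µM final · Dosing – one test concentration per compound, 20 µM, with 3% DMSO overall · Timing – 50 min enzyme reaction at room temperature, protected from light · Detection – fluorescence intensity · Controls – substrate-only low control, DMSO enzyme-plus-substrate high control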
# rCAG binder = binds r(CAG) RNA repeats; actives 1.3% (n = 370,000); r(CAG) RNA repeat, TO-PRO-1 dye displacement fluorescence; inhibition, % at 3 µM;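 active means inhibition above the plate cutoff, the mean of all test compounds on that plate plus 3 SD, cut at about 35% in these data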;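 further: higher means more dye released from RNA so lower well fluorescence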
# Scp-1 inhibitor = inhibitors of human Scp-1 phosphatase; Q9GZU7; Recombinant Scp1, phosphopeptide, malachite green phosphate absorbance; inhibition, % at 20 µM; actives 0.88% (n = 340,000);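 active means inhibition above about 50% at 20 µM, limit read from the data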
#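 Test system: SCP-1 phosphatase catalytic domain, residues 76-261; measured by: colorimetric phosphate reagent with accelerator and stabiliser, absorbance at 630 nm; timing: enzyme reaction 45 min at room temperature, colour 5 min, stabilisation 30 min; also added: Phosphorylated 17-residue peptide substrate; compound dosing: one concentration, 20 µM, with 1.0% DMSO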
# rCAG binder conf = r(CAG) RNA repeat binding, confirmation; shares compounds with rCAG binder; TO-PRO-1 dye displacement fluorescence; inhibition, % at 3 µM; actives 70% (n = 4,300);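 active means inhibition above a per-plate cutoff, the mean inhibition of sample wells plus 3 SD, cut at about 35% in these data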;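 further: loss of TO-PRO-1 fluorescence as compound displaces dye from 1x1 AA loop RNA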
# dCAG dye counter = DNA CAG dye complex inhibition counter-screen; shares compounds with rCAG binder; d(CAG) DNA oligo TO-PRO-1 dye displacement, fluorescence; inhibition, % at 3 µM; actives 94% (n = 4,300); AID 652068;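 active means inhibition above its plate's cutoff, the mean test-well inhibition plus 3 SD, cut at about 4.8% in these data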;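 further: hits displace the dye from DNA and so lower well fluorescence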
# A number is an active result; . = inactive; / = not tested or not shown.
SMILES,NadD block,STEP inh,LMPTP inh,rCAG binder,Scp-1 inhibitor,rCAG binder conf,dCAG dye counter
COC(=O)C1C(OC(=O)c2ccccc2)CC2CCC1[N+]2(C)C (stereo not given),/,/,/,.,/,/,/
CCc1cc(OC)c(CCN)cc1OC,/,/,/,.,/,/,/
COc1ccc(N2C(=O)NC(=O)/C(=C/c3ccc([N+](=O)[O-])s3)C2=O)cc1,.,.,.,69,.,50,21
COc1cc(OC)c(OC)cc1/C=C1/C(=O)NC(=O)N(Cc2ccccc2)C1=O,.,.,.,.,.,/,/
COc1ccc(N2C(=O)NC(=O)/C(=C\c3ccc([N+](=O)[O-])s3)C2=O)cc1,.,.,.,76,.,54,21
CC(C)c1ccc(N2C(=O)NC(=O)/C(=C\c3cnc(-c4ccccc4)nc3)C2=O)cc1,.,.,.,.,.,/,/
COc1ccc(CN2C(=O)NC(=O)/C(=C/c3ccc([N+](=O)[O-])s3)C2=O)cc1,45,.,.,94,.,94,72
CC(C)c1ccc(N2C(=O)NC(=O)/C(=C\C=C\c3ccco3)C2=O)cc1,/,/,/,44,.,.,13
C[C@H]1CNCCN1c1ccc(N2CC[C@@H](O)C2)c(C#N)c1,/,/,/,.,/,/,/
O=c1nc(/C=C/c2ccc(Cl)cc2Cl)cc(C(F)(F)F)[nH]1,.,.,.,49,.,38,10
COc1ccccc1N1C(=O)NC(=O)/C(=C/c2ccc([N+](=O)[O-])s2)C1=O,/,/,/,84,.,60,28
OC1CN2CCCC(O)C2C1O (stereo not given),/,/,/,.,/,/,/
Cc1cc(OCC(=O)NCC(O)c2ccccc2)c2c3c(c(=O)oc2c1)CCCC3 (stereo not given),.,.,.,.,.,/,/
CCC(NC(=O)OCc1ccccc1)P(=O)(Oc1ccccc1)Oc1ccccc1 (stereo not given),/,/,/,.,/,/,/
Cn1cccc1/C=C1\C(=O)NC(=O)N(CCC2=CCCCC2)C1=O,.,.,.,.,.,/,/
COc1ccc(Cn2c(O)c(/C=N/NC(=O)c3ccncc3)c(=O)[nH]c2=O)cc1,.,.,.,.,.,/,/
COc1ccc(CN2C(=O)NC(=O)/C(=C\c3cc(OC)c(OC)c(OC)c3)C2=O)cc1,.,.,.,.,.,/,/
O=C1NC(=O)N(CCC2=CCCCC2)C(=O)/C1=C\c1cccs1,.,.,.,42,.,.,.
CC[C@H](C(N)=O)N1CCCC1=O,/,/,/,.,/,/,/
CCOc1ccc(N2C(=O)NC(=O)/C(=C\c3cc(OC)c(OC)cc3[N+](=O)[O-])C2=O)cc1,.,.,.,/,.,/,/
Cc1cc(OCC(=O)N[C@@H](Cc2ccccc2)C(=O)O)c2c3c(c(=O)oc2c1)CCCC3,.,.,.,46,.,37,7.9
COc1ccc(N2C(=O)/C(=C/C=C/c3ccccc3[N+](=O)[O-])C(=O)NC2=S)cc1,/,/,/,84,.,78,44
CC(=O)c1ccc2c(c1)C1C(Cl)C(Sc3ccccc3[N+](=O)[O-])CC1C(C(=O)O)N2 (stereo not given),.,.,78,87,.,95,73
CN1CC[C@@H]2CN[C@H](c3ccccc3Br)C[C@@H]21,/,/,/,.,/,/,/
O=C1NC(=O)N(Cc2ccc(F)cc2)C(=O)/C1=C\c1ccc([N+](=O)[O-])s1,37,.,.,93,.,79,40
SMILES,NadD block,STEP inh,LMPTP inh,rCAG binder,Scp-1 inhibitor,rCAG binder conf,dCAG dye counter
COc1ccc2c3c([nH]c2c1)[C@H](C=C(C)C)N1C(=O)[C@@H]2CCCN2C(=O)[C@@H]1C3,/,/,/,.,/,/,/
COC(=O)C1C(c2ccc(F)cc2)CC2CCC1N2C (stereo not given),/,/,/,.,/,/,/
COc1ccc(CN2C(=O)CC(=O)NC2=S)cc1,.,.,.,38,.,.,.
CCC12CCN(CC3(O)CC3)C(Cc3ccc(O)cc31)C2(C)C (stereo not given),/,/,/,.,/,/,/
O=C1NC(=O)N(Cc2ccccc2)C(=O)/C1=C/C=C/c1ccco1,.,.,.,45,.,.,8.5
NC(Cc1ccccc1)[P+](=O)O (stereo not given),/,/,/,.,/,/,/
COc1cccc(N2C(=O)NC(=O)/C(=C/c3ccc([N+](=O)[O-])s3)C2=O)c1,.,.,.,59,.,43,20
